Experimental data taken from ChEMBL document CHEMBL1132375, “Synthesis and biochemical evaluation of 3-fluoromethyl-1,2,3, 4-tetrahydroisoquinolines as selective inhibitors of phenylethanolamine N-methyltransferase versus the alpha(2)-adrenoceptor” (J Med Chem, 1999).

Legend:
[1] = target: Adrenergic receptor alpha-2 (Rattus norvegicus) (UniProt P22086+P19328+P22909); assay: Ratio for binding affinity towards alpha-2 adrenoceptor to PNMT; type: protein assay
In short: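 Ratio of α2-adrenoceptor Ki (rat cortex, [3H]clonidine binding) to PNMT Ki (bovine adrenal enzyme, radiochemical assay with phenylethanolamine substrate).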

[2] = target: T1, Adrenergic receptor alpha-2 (Rattus norvegicus, UniProt P22086+P19328+P22909); assay: Compound was tested in vitro for its affinity towards rat Alpha-2 adrenergic receptor; type: protein assay
T1 sequence (P22086 whole entry): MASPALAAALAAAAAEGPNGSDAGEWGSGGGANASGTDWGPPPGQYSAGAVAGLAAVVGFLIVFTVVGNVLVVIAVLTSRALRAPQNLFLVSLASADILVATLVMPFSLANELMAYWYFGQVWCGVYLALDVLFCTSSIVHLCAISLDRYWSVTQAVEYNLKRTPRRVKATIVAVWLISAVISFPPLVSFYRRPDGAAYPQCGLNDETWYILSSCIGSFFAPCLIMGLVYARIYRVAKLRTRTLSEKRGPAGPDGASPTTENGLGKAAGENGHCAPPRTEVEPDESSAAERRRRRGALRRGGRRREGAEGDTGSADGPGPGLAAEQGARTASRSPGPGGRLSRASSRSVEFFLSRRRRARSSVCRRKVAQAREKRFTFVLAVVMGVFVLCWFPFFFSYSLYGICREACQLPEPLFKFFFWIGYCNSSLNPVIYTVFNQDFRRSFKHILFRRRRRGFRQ
T1 sequence (P19328 whole entry): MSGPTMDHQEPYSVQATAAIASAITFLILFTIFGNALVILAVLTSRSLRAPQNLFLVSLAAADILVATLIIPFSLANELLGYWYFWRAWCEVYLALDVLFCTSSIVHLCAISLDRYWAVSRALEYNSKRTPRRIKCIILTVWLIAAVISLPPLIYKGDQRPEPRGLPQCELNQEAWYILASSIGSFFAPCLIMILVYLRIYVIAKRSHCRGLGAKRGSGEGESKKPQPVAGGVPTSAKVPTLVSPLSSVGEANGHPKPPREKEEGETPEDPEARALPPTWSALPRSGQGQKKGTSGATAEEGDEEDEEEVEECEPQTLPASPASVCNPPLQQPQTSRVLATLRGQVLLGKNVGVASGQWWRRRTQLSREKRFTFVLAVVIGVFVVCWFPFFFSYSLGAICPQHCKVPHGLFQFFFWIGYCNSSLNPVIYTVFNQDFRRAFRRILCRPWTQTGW
T1 sequence (P22909 whole entry): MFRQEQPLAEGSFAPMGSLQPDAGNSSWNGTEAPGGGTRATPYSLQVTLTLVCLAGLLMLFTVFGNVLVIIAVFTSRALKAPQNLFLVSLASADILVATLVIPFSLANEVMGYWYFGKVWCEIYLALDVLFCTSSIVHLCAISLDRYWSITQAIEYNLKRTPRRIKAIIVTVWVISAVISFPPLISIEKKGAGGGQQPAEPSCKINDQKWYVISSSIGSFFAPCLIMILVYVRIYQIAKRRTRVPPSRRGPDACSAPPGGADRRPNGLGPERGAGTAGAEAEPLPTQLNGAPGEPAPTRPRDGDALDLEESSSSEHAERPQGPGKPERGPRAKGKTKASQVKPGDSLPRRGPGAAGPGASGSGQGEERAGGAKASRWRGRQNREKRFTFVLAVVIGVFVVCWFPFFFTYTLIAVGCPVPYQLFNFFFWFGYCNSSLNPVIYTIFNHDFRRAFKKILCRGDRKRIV
In short: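 Membranes from male Sprague-Dawley rat cortex, homogenized in ice-cold 50 mM Tris/HCl pH 7.7 and washed by three 50000g spins. Incubated with [3H]clonidine (final 2.0 nM) and varied inhibitor concentrations, 25 °C for 30 min, then vacuum-filtered on GF/B and counted. Nonspecific binding with 2 μM phentolamine. IC50 by log-probit, converted to Ki = IC50/(1+[clonidine]/KD).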

[3] = target: T2, Phenylethanolamine N-methyltransferase (Bos taurus, UniProt P10938); assay: Affinity for bovine Phenylethanolamine N-Methyltransferase
T2 sequence (P10938 whole entry): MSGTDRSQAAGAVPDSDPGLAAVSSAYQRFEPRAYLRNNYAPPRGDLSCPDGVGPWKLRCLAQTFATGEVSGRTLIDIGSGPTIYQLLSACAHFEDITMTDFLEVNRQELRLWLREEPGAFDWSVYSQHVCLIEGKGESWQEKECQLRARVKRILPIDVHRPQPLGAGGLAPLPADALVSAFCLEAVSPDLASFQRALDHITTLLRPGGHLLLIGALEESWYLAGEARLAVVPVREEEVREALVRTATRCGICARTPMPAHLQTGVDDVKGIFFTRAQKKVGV

[4] = target: T2, Phenylethanolamine N-methyltransferase; assay: Affinity for bovine Phenylethanolamine N-Methyltransferase (PNMT)

Work on CS(=O)(=O)c1ccc2c(c1)CNC(CF)C2 (centres undefined) yielded a Ratio [1] of 140, a Ki [2] of 230 µM and a Ki [3] of 1.6 µM.

In the case of COc1ccc2c3c([nH]c2c1)C=NCC3, the Ratio [1] is reported as 4.4.

FCC1Cc2ccc(C(F)(F)F)cc2CN1 (centres undefined) gave a Ratio [1] of 130, a Ki [2] of 41 µM and a Ki [4] of 0.32 µM.

NS(=O)(=O)c1ccc2c(c1)CNC(CO)C2 (centres undefined) gave a Ratio [1] of 4100.

FC(F)(F)C1Cc2ccc(Br)cc2CN1 (centres undefined) showed a Ratio [1] of 1900.

Compound FCC1Cc2ccc(I)cc2CN1 (centres undefined) has a Ratio [1] of 34, a Ki [2] of 7.1 µM and a Ki [3] of 0.21 µM.

Work on O=S(=O)(NCc1ccccc1)c1ccc2c(c1)CNC(CF)C2 (centres undefined) yielded a Ratio [1] of 17, a Ki [2] of 110 µM and a Ki [3] of 6.5 µM.

With CS(=O)(=O)c1ccc2c(c1)CNC(CO)C2 (centres undefined) the Ratio [1] was 1000.

O=[N+]([O-])c1ccc2c(c1)CNC(CF)C2 (centres undefined) was tested, and the Ratio [1] was 140, the Ki [2] was 76 µM and the Ki [3] was 0.54 µM.

In the case of CCC1Cc2ccccc2CN1 (centres undefined), the Ratio [1] is reported as 0.028.

Work on FCC1Cc2ccc(N=C=S)cc2CN1 (centres undefined) yielded a Ratio [1] of 39, a Ki [2] of 22 µM and a Ki [4] of 0.57 µM.

N#Cc1ccc2c(c1)CNC(CF)C2 (centres undefined) was tested, and the Ratio [1] was 420, the Ki [2] was 460 µM and the Ki [3] was 1.1 µM.

For CS(=O)(=O)c1ccc2c(c1)CNC(C(F)(F)F)C2 (centres undefined), the Ratio [1] was 110.

Work on FCC1Cc2ccc(Br)cc2CN1 (centres undefined) yielded a Ratio [1] of 10, a Ki [2] of 6.4 µM and a Ki [4] of 0.64 µM.

COCC1Cc2ccccc2CN1 (centres undefined) showed a Ratio [1] of 0.3.

[N-]=[N+]=Nc1ccc2c(c1)CNC(CF)C2 (centres undefined) showed a Ratio [1] of 28, a Ki [2] of 47 µM and a Ki [4] of 1.7 µM.

Compound NS(=O)(=O)c1ccc2c(c1)CNC(CF)C2 (centres undefined) has a Ratio [1] of 1000, a Ki [2] of 680 µM and a Ki [3] of 0.66 µM.

Compound OCC1Cc2ccccc2CN1 (centres undefined) has a Ratio [1] of 6.

Compound CNS(=O)(=O)c1ccc2c(c1)CNC(CF)C2 (centres undefined) has a Ratio [1] of 130, a Ki [2] of 310 µM and a Ki [3] of 2.4 µM.

FCC1Cc2ccccc2CN1 (centres undefined) gave a Ratio [1] of 2.5, a Ki [2] of 3.8 µM and a Ki [4] of 1.5 µM.

CC1Cc2ccccc2CN1 (centres undefined) was tested, and the Ratio [1] was 0.36.

In the case of Clc1ccc2c(c1Cl)CNCC2, the Ratio [1] is reported as 0.095.

With O=S(=O)(Nc1ccc(Cl)cc1)c1ccc2c(c1)CNC(CF)C2 (centres undefined) the Ratio [1] was 220, the Ki [2] was 160 µM and the Ki [3] was 0.74 µM.
